Measurements: ChEMBL document CHEMBL3808351, “Synthesis, biological evaluation, and physicochemical property assessment of 4-substituted 2-phenylaminoquinazolines as Mer tyrosine kinase inhibitors” (Bioorg Med Chem, 2016)
Converted amounts (≈) assume the structure as drawn.

Assays:
[1] = Antiproliferative activity against human DU145 cells after 48 hrs by SRB method; format: functional; conditions: DU-145, 48 h
[2] = target: T1, Tyrosine-protein kinase Mer (Homo sapiens, UniProt Q12866); test: Inhibition of MERTK (unknown origin) using EFPIYDFLPAKKK-CONH2 as substrate and ATP after 180 mins by microfluidic capillary electrophoresis method
T1 sequence (Q12866 whole entry): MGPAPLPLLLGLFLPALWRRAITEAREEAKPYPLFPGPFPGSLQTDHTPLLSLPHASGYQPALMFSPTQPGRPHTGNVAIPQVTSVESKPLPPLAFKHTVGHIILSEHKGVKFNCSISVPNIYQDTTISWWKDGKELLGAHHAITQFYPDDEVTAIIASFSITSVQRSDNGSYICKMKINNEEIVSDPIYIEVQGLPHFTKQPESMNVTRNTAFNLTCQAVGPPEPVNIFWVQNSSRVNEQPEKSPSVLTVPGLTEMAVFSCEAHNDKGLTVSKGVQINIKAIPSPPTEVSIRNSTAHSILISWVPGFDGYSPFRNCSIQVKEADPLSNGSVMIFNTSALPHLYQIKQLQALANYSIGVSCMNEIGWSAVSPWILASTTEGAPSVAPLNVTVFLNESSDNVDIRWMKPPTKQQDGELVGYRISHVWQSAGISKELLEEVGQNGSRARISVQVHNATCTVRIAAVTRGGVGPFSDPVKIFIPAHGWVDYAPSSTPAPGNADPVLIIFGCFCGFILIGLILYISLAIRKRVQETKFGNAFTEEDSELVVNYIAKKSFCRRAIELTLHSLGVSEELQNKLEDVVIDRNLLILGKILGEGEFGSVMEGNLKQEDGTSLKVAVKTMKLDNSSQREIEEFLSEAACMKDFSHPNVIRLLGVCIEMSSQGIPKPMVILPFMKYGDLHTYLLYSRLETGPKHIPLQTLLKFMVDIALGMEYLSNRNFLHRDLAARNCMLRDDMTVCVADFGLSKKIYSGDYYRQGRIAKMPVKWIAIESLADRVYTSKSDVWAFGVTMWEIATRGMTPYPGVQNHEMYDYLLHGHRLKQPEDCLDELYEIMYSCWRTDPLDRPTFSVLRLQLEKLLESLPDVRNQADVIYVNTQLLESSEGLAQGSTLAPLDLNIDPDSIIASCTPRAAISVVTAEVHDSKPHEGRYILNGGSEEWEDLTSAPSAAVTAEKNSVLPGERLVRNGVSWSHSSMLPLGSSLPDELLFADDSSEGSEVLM

[3] = tested on: A549; test: Antiproliferative activity against human A549 cells after 48 hrs by SRB method; format: functional; conditions: A549, 48 h
[4] = n-octanol-water partition co-efficient, log P of the compound after 24 hrs by HPLC analysis; format: physicochemical
[5] = Solubility of the compound in phosphate buffer at pH 7.4 by HPLC-UV method; format: physicochemical
Procedure, shortened: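 Compound stock was 10 mg/mL in DMSO. It was diluted into pH 7.4 phosphate buffer to a final 1% DMSO and stirred 4 h at room temperature, then spun at 10,000 rpm for 5 min. The saturated supernatant was read by HPLC-UV at 254 nm on a C18 column with a MeOH/water gradient. Concentration was taken from an acetonitrile standard curve spanning 0.20–50 µg/mL. Samples were run in triplicate.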

[6] = tested on: KB; test: Antiproliferative activity against human KB cells after 48 hrs by SRB method; format: functional
[7] = Antiproliferative activity against human KBVIN cells after 48 hrs by SRB method; format: functional

## Nc1ccc(Nc2nc(NCCCO)c3ccccc3n2)cc1
[1]
  GI50: 20.8 µM
[2]
  IC50: > 30 µM
[3]
  GI50: 17.1 µM

## Nc1ccc(Nc2nc(N3CCOCC3)c3ccccc3n2)cc1
[2]
  IC50: > 30 µM

## Fc1ccc(Nc2nc(NC3CCCC3)c3ccccc3n2)cc1
[4]
  logP: > 5
[5]
  solubility: 1.54 µg/mL (≈ 4.78 µM)

## CCCNc1nc(N(C)c2ccc(OC)cc2)nc2ccccc12
[4]
  logP: > 5
[5]
  solubility: 3.43 µg/mL (≈ 10.6 µM)

## COc1ccc(Nc2nc(NCCCO)c3ccccc3n2)cc1
[4]
  logP: 2.54
[5]
  solubility: 95.6 µg/mL (≈ 295 µM)

## COc1ccc(N(C)c2nc(N3CCOCC3)c3ccccc3n2)cc1
[2]
  IC50: > 30 µM

## Fc1ccc(Nc2nc(N3CCOCC3)c3ccccc3n2)cc1
[2]
  IC50: > 30 µM

## CNc1nc(Nc2ccc(OC)cc2)nc2ccccc12
[4]
  logP: 3.21
[5]
  solubility: 6.61 µg/mL (≈ 23.6 µM)

## N#Cc1ccc(Nc2nc(NC3CCCC3)c3ccccc3n2)cc1
[1]
  GI50: > 31.3 µM
[2]
  IC50: > 30 µM
[3]
  GI50: > 31.3 µM

## Oc1ccc(Nc2nc(NC3CCCC3)c3ccccc3n2)cc1
[4]
  logP: 3.95
[5]
  solubility: 3.1 µg/mL (≈ 9.68 µM)

## CCCNc1nc(Nc2ccc(OC)cc2)nc2ccccc12
[4]
  logP: > 5
[5]
  solubility: 4.36 µg/mL (≈ 14.1 µM)

## COc1ccc(Nc2nc(NC3CCCC3)c3ccccc3n2)cc1
[4]
  logP: > 5
[5]
  solubility: 10.4 µg/mL (≈ 31.1 µM)

## COc1ccc(N(C)c2nc(NC3CCCC3)c3ccccc3n2)cc1
[4]
  logP: > 5
[5]
  solubility: 1.11 µg/mL (≈ 3.19 µM)

## OCCCNc1nc(Nc2ccc(F)cc2)nc2ccccc12
[1]
  GI50: 20.6 µM
[2]
  IC50: > 30 µM
[3]
  GI50: 19.3 µM

## CC(=O)O[C@H]1C(=O)[C@@]2(C)[C@H]([C@H](OC(=O)c3ccccc3)[C@]3(O)C[C@H](OC(=O)[C@H](O)[C@@H](NC(=O)c4ccccc4)c4ccccc4)C(C)=C1C3(C)C)[C@]1(OC(C)=O)CO[C@@H]1C[C@@H]2O [PACLITAXEL]
[6]
  GI50: 0.0026 µM
[3]
  GI50: 0.0049 µM
[7]
  GI50: 0.948 µM

## COc1ccc(N(C)c2nc(NCC3CCOCC3)c3ccccc3n2)cc1
[2]
  IC50: > 30 µM

## N#Cc1ccc(Nc2nc(NCCCO)c3ccccc3n2)cc1
[4]
  logP: 2.84
[5]
  solubility: 7.52 µg/mL (≈ 23.5 µM)
